pEC50, pIC50, pKi: −log10 of the molar value. The source made the active and inactive calls. The calls are words filed in the database; no cut-off is given here.
Assays:
[1] = Inhibition of capsid protein VP1 in Enterovirus 71; design: species or system Enterovirus A71
Enterovirus A71 [2] = assay: microbe, parasite or virus in culture; assay type: functional, organism-based; conditions: Enterovirus A, Tainin/4643/98, Vero 76, 72 h
Vero 76 [3] = assay: (§1) Cytotoxicity against monkey Vero 76 cells by microscopic analysis; assay type: cell-based; conditions: chlorocebus sabaeus, vero 76
Vero 76 [4] = assay: (§2) Cytotoxicity against monkey Vero 76 cells by neutral red uptake assay; assay type: cell-based; conditions: chlorocebus sabaeus, vero 76
in vitro [5] = conditions: monkey, Vero 76 cells
Enterovirus A71 [6] = assay: microbe, parasite or virus in culture; assay type: functional, organism-based, Tainin/4643/98, Vero 76; conditions: Enterovirus A; for pEC50: Tainin/4643/98, Vero 76, 72 h
in vitro [7] = conditions: monkey, Vero 76 cells; remark: listed apart in the source
Enterovirus A71 [8] = assay: Antiviral activity against Enterovirus 71; assay type: functional, organism-based; conditions: Enterovirus A
[9] = target: 5-hydroxytryptamine receptor 2B (Homo sapiens, UniProt P41595); assay: Binding affinity to 5HT2B (unknown origin)
Chain of 5-hydroxytryptamine receptor 2B (P41595 whole entry): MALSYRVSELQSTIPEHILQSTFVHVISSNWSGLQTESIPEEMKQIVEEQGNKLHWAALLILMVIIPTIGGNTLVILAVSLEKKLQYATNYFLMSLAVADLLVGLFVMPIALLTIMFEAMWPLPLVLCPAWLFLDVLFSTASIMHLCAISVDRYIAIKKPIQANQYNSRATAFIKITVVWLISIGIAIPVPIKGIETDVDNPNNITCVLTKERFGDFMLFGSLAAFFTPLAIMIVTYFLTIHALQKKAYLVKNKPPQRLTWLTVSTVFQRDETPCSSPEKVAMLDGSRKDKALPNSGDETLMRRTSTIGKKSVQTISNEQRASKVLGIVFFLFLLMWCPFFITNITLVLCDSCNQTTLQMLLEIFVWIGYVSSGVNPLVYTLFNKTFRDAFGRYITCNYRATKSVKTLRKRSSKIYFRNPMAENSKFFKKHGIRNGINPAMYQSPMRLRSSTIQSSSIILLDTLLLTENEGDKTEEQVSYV

enterovirus D68 [10] = assay: Antiviral activity against Enterovirus D68 US/KY/14-18953 strain infected in RD cells assessed as reduction in virus-induced cytopathic effect by neutral red uptake assay; assay type: functional, organism-based; conditions: Enterovirus D, US/KY/14-18953, RD
In short: (§3)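 Cell-based inhibition of virus replication. Vero 76 cells for Coxsackie B3 and poliovirus 1; RD cells for enterovirus 68. Two read-outs: visual scoring of virus yield reduction and neutral red uptake for cytopathic effect. EC50 is reported, and EC90 for some visual values.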

enterovirus D68 [11] = assay: Antiviral activity against Enterovirus D68 US/KY/14-18953 infected in RD cells assessed as reduction in virus yield by visual inspection method; assay type: functional, organism-based; conditions: Enterovirus D, US/KY/14-18953, RD; in short: as §3
RD [12] = assay: Cytotoxicity against human RD cells by microscopic based visual inspection method; assay type: cell-based
RD [13] = assay: Cytotoxicity against human RD cells by neutral red uptake assay; assay type: cell-based
[14] = Selectivity index, ratio of CC50 for human RD cells to EC50 for Enterovirus D68 US/KY/14-18953 by neutral red uptake assay; assay type: toxicity; conditions: read-out: Ratio CC50/EC50
In short: (§4)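 Selectivity index calculated as CC50/EC50, both from the same cell line and the same read-out (visual or neutral red).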

[15] = Selectivity index, ratio of CC50 for human RD cells to EC50 for Enterovirus D68 US/KY/14-18953 strain; assay type: toxicity; in short: as §4
Poliovirus 1 [16] = assay: Antiviral activity against Poliovirus 1 Mahoney infected in monkey Vero 76 cells assessed as reduction in virus-induced cytopathic effect by neutral red uptake assay; assay type: functional, organism-based; conditions: Enterovirus C; in short: as §3
Coxsackievirus [17] = assay: Antiviral activity against Coxsackie virus B3 HA 201 933 infected in Vero 76 cells assessed as reduction in virus-induced cytopathic effect by neutral red uptake assay; assay type: functional, organism-based; conditions: B3 HA 201 933, Vero 76; in short: as §3
Coxsackievirus [18] = assay: Antiviral activity against Coxsackie virus B3 HA 201 933 infected in Vero 76 cells assessed as reduction in virus yield by visual inspection method; assay type: functional, organism-based; conditions: B3 HA 201 933, Vero 76; in short: as §3
Poliovirus 1 [19] = assay: Antiviral activity against Poliovirus 1 Mahoney infected in monkey Vero 76 cells assessed as reduction in virus yield by visual inspection method; assay type: functional, organism-based; conditions: Enterovirus C; in short: as §3
[20] = tested on: Respiratory syncytial virus; assay: Antiviral activity against Respiratory syncytial virus; assay type: functional, organism-based
Tacaribe virus = assay: Antiviral activity against Tacaribe virus; assay type: functional, organism-based; conditions: Mammarenavirus tacaribeense
[21] = as §1; assay type: cell-based; conditions: chlorocebus sabaeus, Vero 76 cells
[22] = as §2; assay type: cell-based; conditions: chlorocebus sabaeus, Vero 76 cells
[23] = Selectivity index, ratio for CC50 of monkey Vero 76 cells to EC50 for Coxsackie virus B3 HA 201 933 by visual inspection method; assay type: toxicity; conditions: read-out: Ratio CC50/EC50; in short: as §4
[24] = Selectivity index, ratio for CC50 of monkey Vero 76 cells to EC50 for Coxsackie virus B3 HA 201 933 by neutral red uptake assay; assay type: toxicity; conditions: read-out: Ratio CC50/EC50; in short: as §4
[25] = Selectivity index, ratio of CC50 for monkey Vero 76 cells to EC50 for Poliovirus 1 Mahoney by neutral red uptake assay; assay type: toxicity; conditions: read-out: Ratio CC50/EC50; in short: as §4
[26] = Selectivity index, ratio of CC50 for monkey Vero 76 cells to EC50 for Poliovirus 1 Mahoney; assay type: toxicity; conditions: read-out: Ratio CC50/EC50; in short: as §4

Structure (SMILES)	pEC50 (Enterovirus A71 [2])	CC50 (Vero 76 [3]) [µM]	CC50 (Vero 76 [4]) [µM]	selectivity ratio (in vitro [5])	pEC50 (Enterovirus A71 [6])	selectivity ratio (in vitro [7])	pEC50 (enterovirus D68 [10])	CC50 (RD [12]) [µM]	CC50 (RD [13]) [µM]	further results
CCn1nnc(-c2ccc(OCCC(C)CCN3CCN(c4ccncc4)C3=O)cc2)n1 (stereo unspecified)										pIC50 [1]: 9.10
CC(C)[C@@H](Nc1nc(Cl)nc2c1ncn2[C@H]1[C@H](O)[C@H](O)[C@@H]2C[C@@H]21)C1CC1	4.92	> 50	> 50	> 3.1	4.80	> 4.2				
OC[C@H]1O[C@@H](n2cnc3c(NCc4cccc(C(F)(F)F)c4)ncnc32)[C@H](O)[C@@H]1O										pEC50 (Enterovirus A71 [8]): 7.17
CC(C)[C@@H](Nc1nc(I)nc2c1ncn2[C@H]1[C@H](O)[C@H](O)[C@]2(CO)C[C@H]12)C1CC1	4.70	100	46	5.6	4.74	2.3				pKi [9]: 6.77
CC(C)[C@@H](Nc1nc(Cl)nc2c1ncn2[C@H]1[C@H](O)[C@H](O)[C@]2(CF)C[C@H]12)C1CC1	5.52	36	33	10		11	4.80	42	42	EC90 (enterovirus D68 [11]): 7.7 µM; selectivity ratio [14]: 2.6; selectivity ratio ([15]; read-out: Ratio): 5.4; pKi [9]: 6.03
CC(C)[C@@H](Nc1nc(Cl)nc2c1ncn2[C@H]1[C@H](O)[C@H](O)[C@]2(CO)C[C@H]12)C1CC1	5.04	24	24				4.49	> 100	> 100	pEC50 (Poliovirus 1 [16]): 4.57; pEC50 (enterovirus D68 [11]): 4.49; pEC50 (Coxsackievirus [17]): 4.80; pEC50 (Coxsackievirus [18]): 4.80; pEC50 (Poliovirus 1 [19]): 4.55; EC90 (Enterovirus A71 [6]; Tainin/4643/98, Vero 76, time 72 hrs): 7.7 µM
O[C@@H]1[C@H](O)[C@@H]2C[C@@H]2[C@H]1n1cnc2c(NC(C3CC3)C3CC3)nc(Cl)nc21	5.47	> 100	34	> 28	5.44	10	5.03	41	41	EC90 (enterovirus D68 [11]): 15 µM; selectivity ratio [14]: 4.4; selectivity ratio ([15]; read-out: Ratio): 2.7; Activity [20]: inactive
CC(C)[C@@H](Nc1nc(Cl)nc2c1ncn2[C@H]1[C@H](O)[C@H](O)[C@]2(CN=[N+]=[N-])C[C@H]12)C1CC1	5.32	32	32	6	5.28	6.7				
OC[C@@]12C[C@@H]1[C@@H](n1cnc3c(NC(C4CC4)C4CC4)nc(Cl)nc31)[C@H](O)[C@@H]2O		> 100	68							Activity (Tacaribe virus): inactive
OC[C@@]12C[C@@H]1[C@@H](n1ccc3c(NC(C4CCC4)C4CCC4)nc(Cl)nc31)[C@H](O)[C@@H]2O				> 3.1	4.49	3.6				CC50 [21]: > 100 µM; CC50 [22]: 86 µM
CC(C)S(=O)(=O)n1c(N)nc2ccc(/C(=N/O)c3ccccc3)cc21 [ENVIROXIME]							7.49	4.2	1.5	pEC50 (Poliovirus 1 [16]): > 8.00; pEC50 (enterovirus D68 [11]): 7.49; pEC50 (Coxsackievirus [17]): > 8.00; selectivity ratio [23]: > 1000; selectivity ratio [24]: > 450; pEC50 (Coxsackievirus [18]): > 8.00; pEC50 (Poliovirus 1 [19]): 7.82; selectivity ratio [14]: 47; selectivity ratio [25]: > 490; selectivity ratio ([15]; read-out: Ratio CC50/EC50): 130; selectivity ratio [26]: > 670
CC(C)[C@@H](Nc1nc(Cl)nc2c1ncn2[C@H]1[C@H](O)[C@H](O)[C@]2(CCl)C[C@H]12)C1CC1	5.41	32	27	7.4	5.37	6.9				

Source: ChEMBL document CHEMBL4699557, “Structure activity relationship of novel antiviral nucleosides against Enterovirus A71” (Bioorg Med Chem Lett, 2020)
